Values after ≈ are worked out from the molar mass of the structure shown.
Assays:
[1] = molecular target: CYP3A4 (Homo sapiens, UniProt P08684); assay: (§1) Drug metabolism in human liver microsomes assessed as CYP3A4-mediated oxidative metabolism by measuring clearance rate; type: ADME; settings: liver microsomes, read-out: CLH
[2] = molecular target: T1, Diacylglycerol O-acyltransferase 2 (Homo sapiens, UniProt Q96PD7); assay: Inhibition of human DGAT2
T1 sequence (Q96PD7 whole entry): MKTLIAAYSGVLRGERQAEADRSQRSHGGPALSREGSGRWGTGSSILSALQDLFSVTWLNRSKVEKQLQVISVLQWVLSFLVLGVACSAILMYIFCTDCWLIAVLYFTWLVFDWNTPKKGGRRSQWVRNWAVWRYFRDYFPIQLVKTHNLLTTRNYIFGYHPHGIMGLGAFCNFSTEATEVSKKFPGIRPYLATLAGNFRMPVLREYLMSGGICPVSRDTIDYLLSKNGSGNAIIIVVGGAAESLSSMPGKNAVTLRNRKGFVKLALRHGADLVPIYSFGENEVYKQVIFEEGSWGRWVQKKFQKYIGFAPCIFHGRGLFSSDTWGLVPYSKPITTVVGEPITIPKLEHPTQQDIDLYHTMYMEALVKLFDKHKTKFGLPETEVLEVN
Procedure, shortened: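 IC50 against human DGAT2 in an enzymatic assay, reported as the geometric mean of at least three replicates with SEM.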

[3] = system: UGT; assay: (§2) Drug metabolism in human liver microsomes assessed as UGT-mediated glucuronidation by measuring clearance rate; type: ADME; settings: liver microsomes, read-out: CLH
[4] = system: Rattus norvegicus; assay: In vivo DGAT2 inhibition in po dosed sucrose-fed rat assessed as decrease in plasma triglyceride levels after 2 hrs; type: functional, organism-based
Procedure, shortened: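 Rats fed a high-sucrose diet, single oral dose of test article or vehicle; plasma TG measured in tail-vein blood 2 h post dose; n = 7–8 per group; results as percent change from vehicle group, one-way ANOVA with Dunnett's test.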

[5] = system: Canis familiaris; assay: Unbound AUC in beagle dog at 3 mg/kg, po qd administered for 1 month; type: ADME, organism-based, Canis lupus familiaris; settings: in vivo
Procedure, shortened: (§3)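 Beagle dogs were dosed orally once daily in a 14-day exploratory study or 1-month toxicity studies. Steady-state systemic exposure over the 24 h dosing interval is reported as the mean of male and female values combined.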

[6] = molecular target: T2, Cytochrome P450 3A4 (Homo sapiens, UniProt P08684); assay: as §1; type: ADME; settings: microsomes
T2 sequence (P08684 whole entry): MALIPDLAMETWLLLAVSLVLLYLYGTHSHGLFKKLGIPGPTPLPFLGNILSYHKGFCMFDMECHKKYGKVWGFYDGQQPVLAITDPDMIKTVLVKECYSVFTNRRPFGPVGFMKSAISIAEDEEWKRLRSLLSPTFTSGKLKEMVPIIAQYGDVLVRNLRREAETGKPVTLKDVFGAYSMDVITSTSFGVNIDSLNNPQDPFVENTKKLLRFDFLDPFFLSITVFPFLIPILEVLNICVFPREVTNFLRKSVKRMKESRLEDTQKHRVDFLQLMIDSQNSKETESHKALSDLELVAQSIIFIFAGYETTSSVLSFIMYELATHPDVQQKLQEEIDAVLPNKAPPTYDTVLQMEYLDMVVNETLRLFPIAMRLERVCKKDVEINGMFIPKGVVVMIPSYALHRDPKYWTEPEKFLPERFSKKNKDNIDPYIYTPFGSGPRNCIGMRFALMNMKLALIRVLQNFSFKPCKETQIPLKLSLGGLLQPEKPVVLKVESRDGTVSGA

[7] = molecular target: T3, Diacylglycerol O-acyltransferase 2 (Canis lupus familiaris, UniProt A0A8I3NDW2); assay: Inhibition of dog DGAT2
T3 sequence (A0A8I3NDW2 whole entry): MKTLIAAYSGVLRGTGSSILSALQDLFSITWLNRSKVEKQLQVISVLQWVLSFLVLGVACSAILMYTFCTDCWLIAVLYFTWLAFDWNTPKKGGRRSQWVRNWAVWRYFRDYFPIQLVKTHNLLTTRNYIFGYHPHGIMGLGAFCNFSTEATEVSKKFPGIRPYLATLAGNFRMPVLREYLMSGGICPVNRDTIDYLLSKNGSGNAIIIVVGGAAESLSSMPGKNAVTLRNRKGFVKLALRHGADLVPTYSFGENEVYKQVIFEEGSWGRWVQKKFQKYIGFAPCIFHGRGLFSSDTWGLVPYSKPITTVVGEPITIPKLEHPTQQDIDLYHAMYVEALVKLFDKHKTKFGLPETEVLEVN

[8] = system: Canis familiaris; assay: In vivo inhibition of DGAT2 in beagle dog assessed as coverage of in vitro IC50 for dog DGAT2 at 10 mg/kg, po qd administered for 1 month; type: functional, Canis lupus familiaris; parameters: scale not given: the % may be the effect or the level left
Procedure, shortened: (§4)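 Beagle dogs, once-daily oral dosing for 14 days or 1 month; systemic exposure with sexes combined; coverage is the average % above dog DGAT2 IC50 at steady state over the 24 h dosing interval.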

[9] = Thermodynamic solubility of the compound at pH 6.5; type: physicochemical; settings: buffer, read-out: Therm_solubility
[10] = system: Canis familiaris; assay: Toxicity in beagle dog at 3 to 30 mg/kg, po qd administered for 1 month; type: organism-based, Canis lupus familiaris; settings: in vivo
[11] = system: Canis familiaris; assay: In vivo inhibition of DGAT2 in beagle dog assessed as coverage of in vitro IC50 for dog DGAT2 at 30 mg/kg, po qd administered for 1 month; type: functional, Canis lupus familiaris; parameters: scale not given: the % may be the effect or the level left; procedure, shortened: as §4
[12] = Ratio of Cmax in beagle dog at 10 mg/kg, po qd administered for 1 month to IC50 for in vitro inhibition of dog DGAT2; type: organism-based, Canis lupus familiaris; settings: in vivo
Procedure, shortened: (§5)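 One-month toxicity study in Beagle dogs with N = 2/sex/dose. Plasma exposure at each dose level was referenced to the dog DGAT2 enzymatic IC50, reported as the geometric mean of at least three replicates.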

[13] = Fraction unbound in dog plasma; type: ADME, cell-free, Canis lupus familiaris
[14] = Apparent permeability of the compound at pH 7.4; type: ADME; settings: not told
[15] = system: Canis familiaris; assay: Unbound Cmax in beagle dog at 30 mg/kg, po qd administered for 1 month; type: ADME, organism-based, Canis lupus familiaris; settings: in vivo
Procedure, shortened: (§6)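 One-month dog toxicity study with once-daily oral dosing. Toxicity groups were 2/sex/dose, and unbound peak exposure was taken from toxicokinetic sampling.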

[16] = Apparent intrinsic clearance in dog hepatocytes assessed per million cells; type: ADME, cell-based, Canis lupus familiaris, Hepatocyte
[17] = system: Canis familiaris; assay: Unbound Cmax in beagle dog at 10 mg/kg, po qd administered for 1 month; type: ADME, organism-based, Canis lupus familiaris; settings: in vivo; procedure, shortened: as §3
[18] = Drug metabolism in human liver microsomes assessed as fraction of UGT-mediated glucuronidation preincubated for 5 mins followed by addition of NADPH regenerating system and measured after 2.5 to 60 mins; type: ADME
Procedure, shortened: (§7)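 Fractions of metabolism attributed to CYP oxidation and UGT glucuronidation were derived from human liver microsomal incubations. For the glucuronidation arm, microsomes were supplemented with the UGT cofactor UDP-glucuronic acid.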

[19] = Half life in beagle dog at 5 mg/kg, po; type: ADME, organism-based, Canis lupus familiaris; settings: in vivo
[20] = system: Canis familiaris; assay: Unbound AUC in beagle dog at 30 mg/kg, po qd administered for 1 month; type: ADME, organism-based, Canis lupus familiaris; settings: in vivo; procedure, shortened: as §3
[21] = Ratio of Cmax in beagle dog at 3 mg/kg, po qd administered for 1 month to IC50 for in vitro inhibition of dog DGAT2; type: organism-based, Canis lupus familiaris; settings: in vivo; procedure, shortened: as §5
[22] = Volume of distribution at steady state in beagle dog at 1 mg/kg, iv; type: ADME, organism-based, Canis lupus familiaris; settings: in vivo, read-out: Vdss
Procedure, shortened: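 Male Beagle dogs, single iv dose, crystalline form of compound; value is the mean of two experiments.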

[23] = molecular target: T2, Cytochrome P450 3A4; assay: Drug metabolism in human liver microsomes assessed as fraction of CYP3A4-mediated oxidative metabolism preincubated for 5 mins followed by addition of NADPH regenerating system and measured after 2.5 to 60 mins; type: ADME; procedure, shortened: as §7
[24] = Fraction unbound in rat plasma; type: ADME, cell-free
[25] = system: Canis familiaris; assay: In vivo inhibition of DGAT2 in beagle dog assessed as coverage of in vitro IC50 for dog DGAT2 at 3 mg/kg, po qd administered for 1 month; type: functional, Canis lupus familiaris; parameters: scale not given: the % may be the effect or the level left; procedure, shortened: as §4
[26] = Plasma clearance in beagle dog at 1 mg/kg, iv; type: ADME, organism-based, Canis lupus familiaris
[27] = Apparent intrinsic clearance in rat hepatocytes assessed per million cells; type: ADME, cell-based, Hepatocyte
[28] = Half life in beagle dog at 1 mg/kg, iv; type: ADME, organism-based, Canis lupus familiaris; settings: in vivo
[29] = Oral bioavailability in beagle dog at 5 mg/kg; type: ADME, organism-based, Canis lupus familiaris; settings: in vivo
[30] = molecular target: T4, Diacylglycerol O-acyltransferase 2 (Rattus norvegicus, UniProt Q5FVP8); assay: Inhibition of rat DGAT2
T4 sequence (Q5FVP8 whole entry): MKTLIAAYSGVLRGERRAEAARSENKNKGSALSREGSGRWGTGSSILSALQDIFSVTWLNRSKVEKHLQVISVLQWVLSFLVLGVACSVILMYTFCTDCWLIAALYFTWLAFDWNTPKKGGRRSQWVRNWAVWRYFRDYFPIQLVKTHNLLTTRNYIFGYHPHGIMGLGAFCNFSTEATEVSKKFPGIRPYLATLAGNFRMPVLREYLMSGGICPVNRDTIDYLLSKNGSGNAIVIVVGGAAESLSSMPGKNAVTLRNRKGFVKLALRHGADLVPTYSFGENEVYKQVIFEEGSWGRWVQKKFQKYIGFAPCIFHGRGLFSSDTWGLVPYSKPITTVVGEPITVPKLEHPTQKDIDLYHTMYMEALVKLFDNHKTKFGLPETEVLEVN

[31] = Apparent intrinsic clearance in human hepatocytes assessed per million cells; type: ADME, cell-based, Hepatocyte
[32] = Ratio of Cmax in beagle dog at 30 mg/kg, po qd administered for 1 month to IC50 for in vitro inhibition of dog DGAT2; type: organism-based, Canis lupus familiaris; settings: in vivo; procedure, shortened: as §5
[33] = as §2; type: ADME; settings: microsomes
[34] = system: Canis familiaris; assay: Unbound Cmax in beagle dog at 3 mg/kg, po qd administered for 1 month; type: ADME, organism-based, Canis lupus familiaris; settings: in vivo; procedure, shortened: as §6
[35] = system: Canis familiaris; assay: Unbound AUC in beagle dog at 10 mg/kg, po qd administered for 1 month; type: ADME, organism-based, Canis lupus familiaris; settings: in vivo; procedure, shortened: as §3
[36] = molecular target: T5, Diacylglycerol O-acyltransferase 1 (Homo sapiens, UniProt O75907); assay: Inhibition of DGAT1 (unknown origin)
T5 sequence (O75907 whole entry): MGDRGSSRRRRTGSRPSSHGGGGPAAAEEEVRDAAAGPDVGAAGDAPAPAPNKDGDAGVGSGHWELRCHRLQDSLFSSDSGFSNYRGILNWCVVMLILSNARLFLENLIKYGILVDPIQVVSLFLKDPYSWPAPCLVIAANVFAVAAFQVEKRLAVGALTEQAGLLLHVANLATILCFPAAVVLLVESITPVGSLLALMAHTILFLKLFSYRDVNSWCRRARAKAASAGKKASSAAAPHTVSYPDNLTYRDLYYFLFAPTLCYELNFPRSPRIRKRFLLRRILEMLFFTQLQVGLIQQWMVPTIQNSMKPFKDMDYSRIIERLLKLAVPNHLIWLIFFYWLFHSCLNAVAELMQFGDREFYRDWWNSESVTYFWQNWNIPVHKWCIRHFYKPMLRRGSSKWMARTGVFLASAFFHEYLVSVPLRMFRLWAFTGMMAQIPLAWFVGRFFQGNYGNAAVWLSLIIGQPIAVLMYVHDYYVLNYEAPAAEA

CYP3A4, sequence (P08684 whole entry): as the sequence (P08684 whole entry) above

CC(c1nc2cnc(N3CCC[C@@H](C(=O)N4CCCC4)C3)nc2[nH]1)n1cc(Cl)cn1 (single isomer, unassigned; diastereomer 2)
microsomal CLint [1]: 21.5 µL/min/mg
IC50 [2]: 37 nM
microsomal CLint [3]: 15.2 µL/min/mg

CC(C)(c1nc2ccc(N3CCC[C@@H](C(=O)N4CCCC4)C3)nc2[nH]1)n1cc(Cl)cn1
microsomal CLint [1]: 35.4 µL/min/mg

CC(c1nc2cnc(N3CCC[C@@H](C(=O)N4CCCC4)C3)nc2[nH]1)n1cc(Cl)cn1 (single isomer, unassigned; diastereomer 1) [listing 1 of 2 here]
inhibition [4]: Dose-dependent effect

CC(c1nc2cnc(N3CCC[C@@H](C(=O)N4CCCC4)C3)nc2[nH]1)n1cc(Cl)cn1 (single isomer, unassigned; diastereomer 1) [listing 2 of 2 here]
fAUC [5]: 149 ng·h/mL
CLH [6]: 23.5 µL/min/mg
IC50 [7]: 53 nM
IC50 [2]: 26 nM
Activity [8]: 50%
solubility thermodynamic [9]: 53 µg/mL (≈ 124 µM)
Activity [10]: Non-Toxic
Activity [11]: 74%
Ratio [12]: 9
fraction unbound [13]: 0.25
Papp [14]: 16.2 ×10⁻⁶ cm/s
fCmax [15]: 1760 nM
CLH(app) [16]: < 8 µL/min
fCmax [17]: 487 nM
Ratio [18]: 0.52
half-life [19]: 3.8 h
fAUC [20]: 1560 ng·h/mL
Ratio [21]: 3
Vd [22]: 0.58 L/kg
Ratio [23]: 0.48
fraction unbound [24]: 0.18
Activity [25]: 21%
clearance [26]: 7.3 mL/min/kg
CLH(app) [27]: 12 µL/min
half-life [28]: 1.1 h
bioavailability [29]: 32%
IC50 [30]: 241 nM
CLH(app) [31]: 13.1 µL/min
Ratio [32]: 33
CLH [33]: 20.3 µL/min/mg
fCmax [34]: 140 nM
fAUC [35]: 540 ng·h/mL
IC50 [36]: > 50000 nM

C[C@H](c1nc2ccc(N3CCC[C@@H](C(=O)N4CCCC4)C3)nc2[nH]1)n1cc(Cl)cn1
microsomal CLint [1]: 26 µL/min/mg
microsomal CLint [3]: 7.6 µL/min/mg
